Reference: ChEMBL document CHEMBL2034933, “New quinazolinone-pyrimidine hybrids: synthesis, anti-inflammatory, and ulcerogenicity studies” (Eur J Med Chem, 2012)

Columns and labels:
Rattus norvegicus [1] = assay: Antiinflammatory activity in albino rat assessed as inhibition of carrageenan-induced paw edema at 100 mg/kg, po administered 1 hr prior to carrageenan-challenge measured after 0.5 hrs; type: functional
Method in brief: (§1)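 Adult albino rats of both sexes (120–150 g), pre-hydrated with 3 ml water by gavage, five per group. Test agents suspended in distilled water with a few drops of Tween 80, given orally 1 h before sub-plantar injection of 50 µl 1% carrageenan into the right hind paw. Dial-gauge paw thickness taken at 0.5, 1, 2 and 3 h, with the left paw as reference. % inhibition = (Wc−Wt)/Wc × 100 against saline/Tween 80 controls.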

Rattus norvegicus [2] = assay: Antiinflammatory activity in albino rat assessed as inhibition of carrageenan-induced paw edema at 100 mg/kg, po administered 1 hr prior to carrageenan-challenge measured after 2 hrs; type: functional; method in brief: as §1
Rattus norvegicus [3] = assay: Antiinflammatory activity in albino rat assessed as inhibition of carrageenan-induced paw edema at 100 mg/kg, po administered 1 hr prior to carrageenan-challenge measured after 1 hr; type: functional; method in brief: as §1
Rattus norvegicus [4] = assay: Antiinflammatory activity in albino rat assessed as inhibition of carrageenan-induced paw edema at 100 mg/kg, po administered 1 hr prior to carrageenan-challenge measured after 3 hrs; type: functional; method in brief: as §1
Ovis aries = organism: Ovis aries; assay: Selectivity ratio of IC50 for ovine COX2 to ovine COX1
Method in brief: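 Ovine COX-1 and COX-2 inhibition measured with a commercial COX inhibitor screening kit following the Gierse et al. method. Selectivity expressed as the ratio IC50(COX-2)/IC50(COX-1).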

Rattus norvegicus [5] = assay: Antiinflammatory activity in albino rat assessed as inhibition of carrageenan-induced paw edema at 50 mg/kg, po administered 1 hr prior to carrageenan-challenge measured after 3 hrs; type: functional; method in brief: as §1
Rattus norvegicus [6] = assay: Antiinflammatory activity in albino rat assessed as inhibition of carrageenan-induced paw edema at 200 mg/kg, po administered 1 hr prior to carrageenan-challenge measured after 3 hrs; type: functional
Method in brief: (§2)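 Carrageenan rat paw oedema (albino rats of both sexes, 120–150 g), oral dosing in Tween 80 suspension 1 h before 50 µl 1% carrageenan sub-plantar injection. Inhibition read at 3 h over a three-dose series (50, 100, 200 mg/kg for test agents; 20, 50, 100 mg/kg for diclofenac sodium). IC50 given in mg/kg and µmol/kg.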

Rattus norvegicus [7] = assay: Ulcerogenic activity in fasted albino rat assessed as ulcer index at 100 mg/kg po administered qd for 3 days measured on day 4; type: toxicity, organism-based; parameters: dose 100 mg/kg, route oral; conditions: in vivo, 72 h
Method in brief: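 Albino rats of both sexes (120–150 g), five per group, fasted 20 h, then dosed orally in 1% Tween (test agents 100 mg/kg, celecoxib and diclofenac sodium 50 mg/kg). Feeding cycle: 2 h fast, 2 h feed, 20 h fast, repeated with doses on days 2 and 3. Ulcers scored 0–4. Ulcer index = %incidence/10 + mean ulcer number + mean severity.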

Rattus norvegicus [8] = assay: Antiinflammatory activity in po dosed albino rat assessed as inhibition of carrageenan-induced paw edema administered 1 hr prior to carrageenan-challenge measured after 3 hrs; type: functional, organism-based; method in brief: as §2
Rattus norvegicus [9] = assay: Antiinflammatory activity in po dosed albino rat assessed as inhibition of carrageenan-induced paw edema administered 1 hr prior to carrageenan-challenge relative to diclophenac; type: functional

SMILES	inhibition in vivo at 100 mg/kg (Rattus norvegicus [1])	inhibition in vivo at 100 mg/kg (Rattus norvegicus [2])	inhibition in vivo at 100 mg/kg (Rattus norvegicus [3])	inhibition in vivo at 100 mg/kg (Rattus norvegicus [4])	Ratio IC50 (Ovis aries)	inhibition in vivo at 50 mg/kg (Rattus norvegicus [5])	inhibition in vivo at 200 mg/kg (Rattus norvegicus [6])	UI (Rattus norvegicus [7])	IC50 (Rattus norvegicus [8])	inhibition (INH) (Rattus norvegicus [9])
N#Cc1c(Cl)nc(SCC(=O)Nn2c(COc3ccc(Cl)cc3Cl)nc3ccccc3c2=O)nc1-c1ccc(Cl)cc1	61.5%	68.4%	63.6%	68.4%	–	–	–	–	–	–
N#Cc1c(-c2ccccc2)nc(SCC(=O)Nn2c(COc3ccc(Cl)cc3Cl)nc3ccccc3c2=O)[nH]c1=O	80.8%	86%	81.8%	86%	20.6	68.4%	91.2%	14.4	86.74 mg/kg	>90%
N#Cc1c(-c2ccc(Cl)cc2)nc(SCC(=O)Nn2c(COc3ccc(Cl)cc3Cl)nc3ccccc3c2=O)n(Cc2ccccc2)c1=O	61.5%	77.2%	72.7%	77.2%	–	–	–	11.3	–	–
N#Cc1c(Nc2ccc(Cl)cc2)nc(SCC(=O)Nn2c(COc3ccc(Cl)cc3Cl)nc3ccccc3c2=O)nc1-c1ccccc1	51.9%	57.9%	54.5%	59.6%	–	–	–	–	–	–
O=C(CSc1nc(-c2ccc(O)cc2)c(C(=O)O)c(=O)[nH]1)Nn1c(COc2ccc(Cl)cc2Cl)nc2ccccc2c1=O	32.7%	38.6%	36.4%	38.6%	–	–	–	–	–	–
Cn1c(SCC(=O)Nn2c(COc3ccc(Cl)cc3Cl)nc3ccccc3c2=O)nc(-c2ccc(O)cc2)c(C#N)c1=O	76.9%	86%	80%	86%	0.62	70.4%	97.8%	11.22	82.89 mg/kg	>90%
N#Cc1c(Nc2ccccc2)nc(SCC(=O)Nn2c(COc3ccc(Cl)cc3Cl)nc3ccccc3c2=O)nc1-c1ccc(Cl)cc1	36.5%	50.9%	43.6%	56.1%	–	–	–	–	–	–
N#Cc1c(Nc2ccccc2)nc(SCC(=O)Nn2c(COc3ccc(Cl)cc3Cl)nc3ccccc3c2=O)nc1-c1ccc(O)cc1	90.4%	91.2%	90.9%	91.2%	0.44	77.2%	96.5%	11.38	81.31 mg/kg	>90%
N#Cc1c(-c2ccc(O)cc2)nc(SCC(=O)Nn2c(COc3ccc(Cl)cc3Cl)nc3ccccc3c2=O)[nH]c1=O	61.5%	68.4%	63.6%	68.4%	–	–	–	–	–	–
N#Cc1c(Cl)nc(SCC(=O)Nn2c(COc3ccc(Cl)cc3Cl)nc3ccccc3c2=O)nc1-c1ccccc1	53.9%	66.7%	60%	68.4%	–	–	–	–	–	–
N#Cc1c(Nc2ccc(Cl)cc2)nc(SCC(=O)Nn2c(COc3ccc(Cl)cc3Cl)nc3ccccc3c2=O)nc1-c1ccc(O)cc1	65.4%	77.2%	72.7%	79%	–	–	–	12.08	–	–
N#Cc1c(Nc2ccc(O)cc2)nc(SCC(=O)Nn2c(COc3ccc(Cl)cc3Cl)nc3ccccc3c2=O)nc1-c1ccc(Cl)cc1	71.2%	91.2%	90.9%	91.2%	0.4	61.4%	96.5%	14.43	83.36 mg/kg	>90%
N#Cc1c(Nc2ccc(O)cc2)nc(SCC(=O)Nn2c(COc3ccc(Cl)cc3Cl)nc3ccccc3c2=O)nc1-c1ccccc1	61.5%	59.6%	72.7%	59.6%	–	–	–	–	–	–
N#Cc1c(-c2ccccc2)nc(SCC(=O)Nn2c(COc3ccc(Cl)cc3Cl)nc3ccccc3c2=O)n(Cc2ccccc2)c1=O	76%	79%	77.3%	79%	–	–	–	10.9	–	–
O=C(CSc1nc(-c2ccccc2)c(C(=O)O)c(=O)[nH]1)Nn1c(COc2ccc(Cl)cc2Cl)nc2ccccc2c1=O	61.5%	68.4%	69.1%	64.9%	–	–	–	–	–	–
O=C(CSc1nc(-c2ccc(Cl)cc2)c(C(=O)O)c(=O)[nH]1)Nn1c(COc2ccc(Cl)cc2Cl)nc2ccccc2c1=O	51.9%	61.4%	58.2%	61.4%	–	–	–	–	–	–
N#Cc1c(-c2ccc(O)cc2)nc(SCC(=O)Nn2c(COc3ccc(Cl)cc3Cl)nc3ccccc3c2=O)n(Cc2ccccc2)c1=O	51.9%	56.1%	54.5%	61.4%	–	–	–	–	–	–
Cn1c(SCC(=O)Nn2c(COc3ccc(Cl)cc3Cl)nc3ccccc3c2=O)nc(-c2ccc(Cl)cc2)c(C#N)c1=O	80.8%	73.7%	76.4%	73.7%	–	–	–	–	–	–
N#Cc1c(Nc2ccc(Cl)cc2)nc(SCC(=O)Nn2c(COc3ccc(Cl)cc3Cl)nc3ccccc3c2=O)nc1-c1ccc(Cl)cc1	46.1%	61.4%	54.5%	64.9%	–	–	–	–	–	–
Cn1c(SCC(=O)Nn2c(COc3ccc(Cl)cc3Cl)nc3ccccc3c2=O)nc(-c2ccccc2)c(C#N)c1=O	51.9%	59.6%	54.5%	59.6%	–	–	–	–	–	–
N#Cc1c(-c2ccc(Cl)cc2)nc(SCC(=O)Nn2c(COc3ccc(Cl)cc3Cl)nc3ccccc3c2=O)[nH]c1=O	61.5%	64.9%	63.6%	64.9%	–	–	–	–	–	–
N#Cc1c(Cl)nc(SCC(=O)Nn2c(COc3ccc(Cl)cc3Cl)nc3ccccc3c2=O)nc1-c1ccc(O)cc1	67.3%	73.7%	72.7%	73.7%	–	–	–	–	–	–
N#Cc1c(Nc2ccccc2)nc(SCC(=O)Nn2c(COc3ccc(Cl)cc3Cl)nc3ccccc3c2=O)nc1-c1ccccc1	71.2%	78.1%	77.3%	78.1%	–	–	–	13.26	–	–
